Calls of active or inactive are those of the source. The rule behind the calls is not given here.
Assays:
Saccharomyces cerevisiae = assay: Anti-prion activity against [URE3] protein in Saccharomyces cerevisiae SB34 at 100 uM measured after 24 hrs by fluorimetry analysis
How it was run: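 Whole-cell yeast assay for curing of the [URE3] prion at a single concentration of 100 μM, scored as yes/no curing. Guanabenz was run as the positive control.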

[1] = Anti-prion activity against [PSI+] protein in Saccharomyces cerevisiae STRg6 measured after 24 hrs by fluorimetry analysis
How it was run: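 Whole-cell yeast assay for curing of the [PSI+] prion, which depends on compound uptake across the cell membrane. EC50 (μM) reported ± SE. Guanabenz was run as the positive control.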

SMILES | Activity (Saccharomyces cerevisiae) | EC50 [1] [µM]
COC1=C(c2cc(Br)c(O)c(Br)c2)[C@H](Cc2cc(Br)c(OC)c(Br)c2)OC1=O | Active | 67
COc1c(Br)cc(C[C@@H]2OC(=O)C(O)=C2c2cc(Br)c(O)c(Br)c2)cc1Br | Active | 34
COc1ccc(C[C@H](O)C(=O)c2cc(Br)c(O)c(Br)c2)cc1Br | Active | 29
N=C(N)N/N=C/c1c(Cl)cccc1Cl [GUANABENZ] | Active | 26
COc1ccc(C[C@@H]2OC(=O)C(O)=C2c2cc(Br)c(O)c(Br)c2)cc1Br | Active | 23
COc1c(Br)cc(C[C@H](O)C(=O)c2cc(Br)c(O)c(Br)c2)cc1Br | Active | 33
COC1=C(c2cc(Br)c(O)c(Br)c2)[C@H](Cc2ccc(OC)c(Br)c2)OC1=O | Active | 65
